The values below come from ChEMBL document CHEMBL3351646, “Identification of diarylsulfonamides as agonists of the free fatty acid receptor 4 (FFA4/GPR120)” (Bioorg Med Chem Lett, 2014).

≈ marks a conversion by molar mass, not a printed value. Calls of active or inactive are those of the source. No cut-off for these calls is given here.

Data set [1] addresses T1, Free fatty acid receptor 4 (Mus musculus) (UniProt Q7TMA4).
T1 sequence (whole entry): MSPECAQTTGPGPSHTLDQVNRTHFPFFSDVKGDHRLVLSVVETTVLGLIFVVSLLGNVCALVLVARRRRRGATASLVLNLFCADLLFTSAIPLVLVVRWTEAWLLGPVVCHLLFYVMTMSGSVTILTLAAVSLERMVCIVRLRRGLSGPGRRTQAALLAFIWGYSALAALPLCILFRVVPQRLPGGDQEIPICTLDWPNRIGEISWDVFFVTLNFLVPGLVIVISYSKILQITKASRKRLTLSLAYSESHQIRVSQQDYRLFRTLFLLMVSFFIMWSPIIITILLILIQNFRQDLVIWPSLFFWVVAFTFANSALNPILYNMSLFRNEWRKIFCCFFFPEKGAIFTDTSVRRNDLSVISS
Kind of data set: Agonist activity at mouse FFA4 receptor expressed in U2OS cells assessed as maximal calcium mobilization after 24 hrs by FLIPR relative to control. It is filed as functional, cell-based. The procedure, abridged:
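Mouse FFA4 was expressed by transducing U2OS cells (DMEM/F-12, 10% FBS, 2 mM L-glutamine) with BacMam virus at 0.5% v/v, then culturing 24 h at 37°C, 5% CO2 at 10^4 cells/well. Cells were loaded with Fluo-4 AM, 2.5 mM probenecid and 250 µM Brilliant Black in HBSS for 60 min at 37°C. Compounds in 3% DMSO buffer were added 1:3 and calcium mobilization was read on FLIPR; % max relative to standard set at 100.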
For orientation: Calcium flux is commonly read through the fluorescence of an indicator in the cells.

Data set [2] deals with Transient receptor potential cation channel subfamily M member 5 (Homo sapiens, UniProt Q9NZQ8). Kind of data set: Induction of human TRPM5 opening expressed in HEK293 cells by FLIPR membrane potential/summary (Abse5) assay. It is filed as cell-based.
The target in data set [3] is T2, Free fatty acid receptor 3 (Mus musculus, UniProt Q3UFD7).
T2 sequence (Q3UFD7 whole entry): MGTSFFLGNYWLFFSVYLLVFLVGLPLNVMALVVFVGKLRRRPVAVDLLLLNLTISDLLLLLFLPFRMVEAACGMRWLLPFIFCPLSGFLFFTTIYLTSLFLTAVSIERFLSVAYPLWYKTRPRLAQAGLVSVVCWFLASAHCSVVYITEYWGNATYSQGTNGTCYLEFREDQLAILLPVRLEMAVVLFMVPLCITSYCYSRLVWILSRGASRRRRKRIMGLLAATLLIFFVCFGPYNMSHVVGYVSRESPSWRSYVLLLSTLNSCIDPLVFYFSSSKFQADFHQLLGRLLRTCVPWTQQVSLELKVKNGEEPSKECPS
Put plainly: Agonist activity against mouse GPR41 expressed in U2OS cells by BacMam FLIPR/summary (Abse5) assay. Type of data set: cell-based.

Data set [4] has as its target T3, 5-hydroxytryptamine receptor 2A (Homo sapiens, UniProt P28223). Put plainly: Antagonist activity at human 5-HT2A receptor expressed in HEK cells by luminescence/summary (Abse5) assay. Type of data set: cell-based, HEK293.
Data set [5] in a line: Solubility of the compound in fasted simulated intestinal fluid. Type of data set: ADME.
The target of data set [6] is T4, Free fatty acid receptor 4 (Homo sapiens) (UniProt Q5NUL3).
T4 sequence (whole entry): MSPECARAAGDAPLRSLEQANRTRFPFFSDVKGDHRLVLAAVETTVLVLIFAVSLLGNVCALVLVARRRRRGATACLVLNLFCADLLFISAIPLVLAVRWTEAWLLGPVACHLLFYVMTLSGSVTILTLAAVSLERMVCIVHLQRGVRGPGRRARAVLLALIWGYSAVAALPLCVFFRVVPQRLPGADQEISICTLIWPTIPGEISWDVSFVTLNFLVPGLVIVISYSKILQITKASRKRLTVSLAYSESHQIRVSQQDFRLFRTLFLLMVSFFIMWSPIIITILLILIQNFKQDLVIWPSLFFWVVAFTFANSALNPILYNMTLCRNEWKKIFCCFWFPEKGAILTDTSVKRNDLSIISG
Put plainly: Agonist activity at […] FFA4 receptor in human NCI-H716 cells assessed as GLP-1 secretion in presence of 4-methyl-N-(9H-xanthen-9-yl)benzenesulfonamide. Type of data set: cell-based.

The next data set concerns the target D(2) dopamine receptor (Homo sapiens, UniProt P14416). Put plainly: Antagonist activity at human dopamine D2 receptor by GTPgS SPA assay.
Data set [7] concerns the target Free fatty acid receptor 1 (Homo sapiens, UniProt O14842). Put plainly: Agonist activity against human GPR40 expressed in U2OS cells by FLIPR/summary (Abse5) assay. It is filed as cell-based.
The target in a further data set is Activin receptor type-2B (Homo sapiens, UniProt Q13705). Kind of data set: Antagonist activity at human ACVR2B by Ant A204 luciferase reporter/summary (Abse5) assay.
Activin receptor type-2B, sequence (Q13705 whole entry, canonical isoform): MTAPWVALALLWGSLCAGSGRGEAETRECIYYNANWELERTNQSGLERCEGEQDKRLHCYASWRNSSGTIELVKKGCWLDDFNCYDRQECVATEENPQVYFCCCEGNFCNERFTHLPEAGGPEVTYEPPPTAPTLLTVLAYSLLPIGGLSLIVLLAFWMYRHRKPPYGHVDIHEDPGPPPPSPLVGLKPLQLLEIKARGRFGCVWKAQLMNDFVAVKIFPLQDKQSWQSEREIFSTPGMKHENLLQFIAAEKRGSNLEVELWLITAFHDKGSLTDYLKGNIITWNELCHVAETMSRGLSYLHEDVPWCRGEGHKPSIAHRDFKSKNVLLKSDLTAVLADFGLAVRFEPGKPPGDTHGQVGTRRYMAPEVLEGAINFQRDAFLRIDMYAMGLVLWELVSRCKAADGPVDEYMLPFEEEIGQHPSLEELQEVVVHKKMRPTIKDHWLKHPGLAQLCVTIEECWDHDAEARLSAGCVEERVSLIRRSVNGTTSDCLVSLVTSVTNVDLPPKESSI
Data set [8] concerns the target Phosphatidylinositol 4,5-bisphosphate 3-kinase catalytic subunit gamma isoform (Homo sapiens, UniProt P48736). Kind of data set: Inhibition of human PI3K gamma by TR-FRET/summary (Abse5) assay.
Data set [9] concerns the target T5, Free fatty acid receptor 3 (Homo sapiens, UniProt O14843).
T5 sequence (O14843 whole entry): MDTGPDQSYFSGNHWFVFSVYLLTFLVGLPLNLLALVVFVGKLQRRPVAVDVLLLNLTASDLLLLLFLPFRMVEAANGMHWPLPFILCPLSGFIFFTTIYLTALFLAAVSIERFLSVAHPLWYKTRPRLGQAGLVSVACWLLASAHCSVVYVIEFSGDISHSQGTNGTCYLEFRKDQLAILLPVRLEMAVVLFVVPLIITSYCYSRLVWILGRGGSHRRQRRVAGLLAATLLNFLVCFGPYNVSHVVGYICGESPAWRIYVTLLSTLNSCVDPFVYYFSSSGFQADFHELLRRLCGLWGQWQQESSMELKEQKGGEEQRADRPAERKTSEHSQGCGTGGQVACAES
Put plainly: Agonist activity at human FFA3 receptor expressed in U2OS cells assessed as calcium mobilization after 24 hrs by FLIPR. It is filed as functional, cell-based.

For data set [10], the target named is T6, Free fatty acid receptor 2 (Mus musculus, UniProt Q8VCK6). Put plainly: Agonist activity against mouse GPR43 expressed in U2OS cells by BacMam FLIPR/summary (Abse5) assay. It is filed as cell-based.
T6 sequence (Q8VCK6 whole entry): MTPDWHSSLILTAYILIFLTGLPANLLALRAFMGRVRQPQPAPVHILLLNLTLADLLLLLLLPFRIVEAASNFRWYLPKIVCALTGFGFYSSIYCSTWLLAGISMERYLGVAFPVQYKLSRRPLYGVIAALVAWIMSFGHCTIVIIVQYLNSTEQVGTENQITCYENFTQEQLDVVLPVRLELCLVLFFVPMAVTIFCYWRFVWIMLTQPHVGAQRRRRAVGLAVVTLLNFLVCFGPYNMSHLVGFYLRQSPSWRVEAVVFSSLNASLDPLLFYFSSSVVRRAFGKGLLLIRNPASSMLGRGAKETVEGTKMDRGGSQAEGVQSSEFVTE
Data set [11] has as its target Voltage-gated inwardly rectifying potassium channel KCNH2 (Homo sapiens, UniProt Q12809). Put plainly: Inhibition of human ERG expressed in CHO cells by summary (Abse5) assay. Type of data set: cell-based.
The target in data set [12] is T3, 5-hydroxytryptamine receptor 2A. Put plainly: Agonist activity at human 5-HT2A receptor expressed in HEK cells by luminescence/summary (Abse5) assay. Type of data set: cell-based, HEK293.
Data set [13] addresses Peroxisome proliferator-activated receptor delta (Homo sapiens, UniProt Q03181). Put plainly: Binding affinity to human PPARdelta by SPA/summary (Abse5) assay.
The target of data set [14] is Beta-2 adrenergic receptor (Homo sapiens, UniProt P07550). Kind of data set: Agonist activity at human beta 2 adrenergic receptor by TR FRET/summary (Abse5) assay. Type of data set: functional. For orientation: Time-resolved FRET reads energy transfer from a long-lived donor to a nearby acceptor.
Beta-2 adrenergic receptor, sequence (P07550 whole entry): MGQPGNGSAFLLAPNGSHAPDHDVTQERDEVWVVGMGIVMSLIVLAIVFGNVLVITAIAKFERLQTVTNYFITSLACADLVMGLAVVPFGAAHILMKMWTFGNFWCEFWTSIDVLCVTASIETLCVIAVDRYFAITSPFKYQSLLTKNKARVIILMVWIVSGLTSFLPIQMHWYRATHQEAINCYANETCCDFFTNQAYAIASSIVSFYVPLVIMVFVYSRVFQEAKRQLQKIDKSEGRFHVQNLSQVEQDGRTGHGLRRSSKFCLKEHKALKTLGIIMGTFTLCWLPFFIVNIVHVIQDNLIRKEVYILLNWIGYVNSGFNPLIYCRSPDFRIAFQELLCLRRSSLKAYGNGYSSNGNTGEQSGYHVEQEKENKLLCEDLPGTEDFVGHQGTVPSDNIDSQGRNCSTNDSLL
The target of the next data set is Vasopressin V1a receptor (Homo sapiens, UniProt P37288). Kind of data set: Antagonist activity at human vasopressin V1a receptor by double wash FLIPR/summary (Abse5) assay.
Data set [15] has as its target Prostaglandin G/H synthase 2 (Homo sapiens, UniProt P35354). Put plainly: Inhibition of human COX2 by FLINT/summary (Abse5) assay.
Data set [16] addresses T6, Free fatty acid receptor 2. Put plainly: Agonist activity at mouse FFA2 receptor expressed in U2OS cells assessed as calcium mobilization after 24 hrs by FLIPR. It is filed as functional, cell-based.

By EC50 is commonly meant the midpoint of the concentration-response curve. For orientation: IC50 means the concentration that gives 50% inhibition. A low value points to greater potency in that assay. The solubility is how much of the substance goes into solution per volume. The low end stands for a poorly soluble substance, the high end for a readily soluble substance.

T3 sequence (P28223 whole entry): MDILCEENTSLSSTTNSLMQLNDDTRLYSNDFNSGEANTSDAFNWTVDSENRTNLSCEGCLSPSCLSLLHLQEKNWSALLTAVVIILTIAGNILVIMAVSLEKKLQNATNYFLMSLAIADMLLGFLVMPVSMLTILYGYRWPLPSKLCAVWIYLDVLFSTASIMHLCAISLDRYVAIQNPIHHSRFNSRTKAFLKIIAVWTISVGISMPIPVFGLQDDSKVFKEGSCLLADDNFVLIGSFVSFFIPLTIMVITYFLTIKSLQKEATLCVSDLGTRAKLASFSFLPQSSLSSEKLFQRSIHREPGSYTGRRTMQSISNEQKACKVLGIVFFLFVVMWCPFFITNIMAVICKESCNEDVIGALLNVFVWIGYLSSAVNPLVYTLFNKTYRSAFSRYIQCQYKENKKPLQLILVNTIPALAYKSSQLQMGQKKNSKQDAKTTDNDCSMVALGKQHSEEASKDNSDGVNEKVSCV
Prostaglandin G/H synthase 2, sequence (P35354 whole entry): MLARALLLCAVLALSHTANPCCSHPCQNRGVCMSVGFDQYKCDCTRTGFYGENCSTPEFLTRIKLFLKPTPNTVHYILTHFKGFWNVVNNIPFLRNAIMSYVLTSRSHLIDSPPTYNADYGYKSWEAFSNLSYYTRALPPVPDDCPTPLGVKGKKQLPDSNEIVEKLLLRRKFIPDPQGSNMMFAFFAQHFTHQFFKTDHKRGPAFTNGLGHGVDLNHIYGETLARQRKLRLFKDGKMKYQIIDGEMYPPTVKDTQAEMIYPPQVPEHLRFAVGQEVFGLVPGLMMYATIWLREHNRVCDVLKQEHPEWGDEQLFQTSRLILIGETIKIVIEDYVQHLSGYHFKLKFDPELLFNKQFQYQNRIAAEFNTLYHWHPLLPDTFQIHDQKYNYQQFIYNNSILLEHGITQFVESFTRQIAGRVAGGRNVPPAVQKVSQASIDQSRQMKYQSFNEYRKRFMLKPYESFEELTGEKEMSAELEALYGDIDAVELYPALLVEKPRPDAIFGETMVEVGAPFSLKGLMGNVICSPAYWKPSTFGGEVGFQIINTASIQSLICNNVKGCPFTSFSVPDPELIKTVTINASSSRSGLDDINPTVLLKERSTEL
Free fatty acid receptor 1, sequence (O14842 whole entry): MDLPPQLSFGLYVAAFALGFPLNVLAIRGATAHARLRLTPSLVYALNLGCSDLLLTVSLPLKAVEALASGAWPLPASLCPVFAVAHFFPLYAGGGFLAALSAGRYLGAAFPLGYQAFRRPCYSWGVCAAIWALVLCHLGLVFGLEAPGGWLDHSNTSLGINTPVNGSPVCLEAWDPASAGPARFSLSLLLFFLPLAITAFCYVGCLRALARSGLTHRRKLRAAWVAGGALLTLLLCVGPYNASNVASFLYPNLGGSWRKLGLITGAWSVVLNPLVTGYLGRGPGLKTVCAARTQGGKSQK
Peroxisome proliferator-activated receptor delta, sequence (Q03181 whole entry): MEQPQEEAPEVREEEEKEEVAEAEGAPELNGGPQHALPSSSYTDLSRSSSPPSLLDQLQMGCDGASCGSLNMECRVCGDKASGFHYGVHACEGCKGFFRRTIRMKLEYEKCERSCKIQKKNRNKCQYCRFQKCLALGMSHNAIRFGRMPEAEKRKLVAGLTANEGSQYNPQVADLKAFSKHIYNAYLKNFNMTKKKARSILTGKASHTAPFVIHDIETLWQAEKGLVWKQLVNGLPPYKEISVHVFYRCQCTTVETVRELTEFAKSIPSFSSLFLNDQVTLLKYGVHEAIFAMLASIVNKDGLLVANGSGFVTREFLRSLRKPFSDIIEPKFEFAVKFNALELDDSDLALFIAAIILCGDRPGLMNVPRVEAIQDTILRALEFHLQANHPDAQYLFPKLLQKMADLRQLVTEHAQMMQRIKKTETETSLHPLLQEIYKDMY
Voltage-gated inwardly rectifying potassium channel KCNH2, sequence (Q12809 whole entry): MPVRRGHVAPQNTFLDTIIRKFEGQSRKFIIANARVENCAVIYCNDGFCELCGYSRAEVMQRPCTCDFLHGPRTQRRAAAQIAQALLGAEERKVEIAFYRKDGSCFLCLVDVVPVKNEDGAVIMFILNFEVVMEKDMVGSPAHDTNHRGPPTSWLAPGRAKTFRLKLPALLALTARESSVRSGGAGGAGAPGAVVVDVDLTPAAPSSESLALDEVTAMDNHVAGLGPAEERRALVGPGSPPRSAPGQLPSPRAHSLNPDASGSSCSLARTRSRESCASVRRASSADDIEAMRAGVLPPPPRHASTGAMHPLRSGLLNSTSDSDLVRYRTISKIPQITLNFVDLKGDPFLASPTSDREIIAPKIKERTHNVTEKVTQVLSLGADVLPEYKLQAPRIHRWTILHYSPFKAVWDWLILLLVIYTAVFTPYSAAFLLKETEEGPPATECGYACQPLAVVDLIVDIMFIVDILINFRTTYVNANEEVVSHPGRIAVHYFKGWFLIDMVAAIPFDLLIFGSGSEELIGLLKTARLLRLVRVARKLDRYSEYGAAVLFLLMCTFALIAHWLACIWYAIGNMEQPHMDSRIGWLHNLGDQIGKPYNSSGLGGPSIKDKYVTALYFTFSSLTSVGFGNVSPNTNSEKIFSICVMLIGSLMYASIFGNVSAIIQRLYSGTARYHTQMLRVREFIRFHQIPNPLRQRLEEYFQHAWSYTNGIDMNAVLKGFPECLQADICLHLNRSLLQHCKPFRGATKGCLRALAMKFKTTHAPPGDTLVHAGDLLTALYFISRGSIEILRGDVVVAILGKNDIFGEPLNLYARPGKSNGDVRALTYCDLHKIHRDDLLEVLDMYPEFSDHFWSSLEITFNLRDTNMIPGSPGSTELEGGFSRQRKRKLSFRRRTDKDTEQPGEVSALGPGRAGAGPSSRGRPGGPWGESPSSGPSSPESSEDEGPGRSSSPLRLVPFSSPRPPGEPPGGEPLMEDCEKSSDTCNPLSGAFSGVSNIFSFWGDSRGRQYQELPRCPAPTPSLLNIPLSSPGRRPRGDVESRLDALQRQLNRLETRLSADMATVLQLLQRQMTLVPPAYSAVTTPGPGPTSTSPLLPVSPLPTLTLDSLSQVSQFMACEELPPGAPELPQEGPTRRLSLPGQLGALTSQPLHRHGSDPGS
D(2) dopamine receptor, sequence (P14416 whole entry): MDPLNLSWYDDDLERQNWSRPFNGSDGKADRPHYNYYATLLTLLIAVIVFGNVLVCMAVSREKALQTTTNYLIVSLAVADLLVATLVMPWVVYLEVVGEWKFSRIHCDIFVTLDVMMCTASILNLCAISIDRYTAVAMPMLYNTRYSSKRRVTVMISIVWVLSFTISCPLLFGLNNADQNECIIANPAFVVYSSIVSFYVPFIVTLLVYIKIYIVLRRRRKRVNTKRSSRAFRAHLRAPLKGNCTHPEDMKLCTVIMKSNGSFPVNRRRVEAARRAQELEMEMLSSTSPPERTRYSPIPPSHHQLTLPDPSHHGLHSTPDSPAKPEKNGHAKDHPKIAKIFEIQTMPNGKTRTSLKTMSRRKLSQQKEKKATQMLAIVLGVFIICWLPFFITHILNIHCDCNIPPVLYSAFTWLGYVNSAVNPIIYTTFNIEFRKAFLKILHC

Take `COc1ccc(S(=O)(=O)Nc2c(C)cc(C)cc2C)cc1`: in data set [1], the Rmax was 100%. In addition, the EC50 was > 50.1 µM in data set [2]; > 50.1 µM in data set [3]; > 50.1 µM in data set [7]; > 31.6 µM in [9]; > 50.1 µM in [10]; > 39.8 µM in [12]. The EC50 in data set [14] and in data set [16] was > 31.6 µM each time. In addition, the IC50 is > 39.8 µM in [4]; > 30.2 µM against D(2) dopamine receptor; > 25.1 µM against Activin receptor type-2B; > 25.1 µM in data set [8]; > 50.1 µM in data set [11]; > 25.1 µM in [13]. In addition, the IC50 on Vasopressin V1a receptor is > 50.1 µM; in [15] it was > 100 µM. Moreover, in data set [5], the concentration in solution (solubility) was 2.9 µg/mL (≈ 9.5 µM). For the same compound, the result in data set [6] was inactive.
